Measured values reported in ChEMBL document CHEMBL2346534, “Design, synthesis and in vitro anti-proliferative activity of 4,6-quinazolinediamines as potent EGFR-TK inhibitors” (Eur J Med Chem, 2013).

Tests used:
Format in all cases: functional
T47D = test: Cytotoxicity against human T47D cells after 48 hrs by SRB assay
Method in brief: (§1)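 NCI 60 five-dose screen. Cells in RPMI 1640 with 5% FBS and 2 mM L-glutamine, plated at 5000–40,000 cells/well by doubling time, pre-incubated 24 h at 37 °C, 5% CO2. Time-zero plates TCA-fixed at drug addition. Final concentrations 0.01, 0.1, 1, 10 and 100 µM (DMSO stock), 48 h exposure. TCA fixation, 0.4% SRB stain, absorbance 515 nm. GI50 from [(Ti−Tz)/(C−Tz)]×100 = 50.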

MDA-MB-231 = test: Cytotoxicity against human MDA-MB-231/ATCC cells after 48 hrs by SRB assay; details: MDA-MB-231, 48 h
Method in brief: (§2)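 NCI 60-panel five-dose screen. Cells in RPMI 1640 with 5% FBS and 2 mM L-glutamine, plated at 5000–40,000 cells/well by doubling time, preincubated 24 h at 37 °C/5% CO2. Drug from DMSO stock added at 0.01, 0.1, 1, 10 and 100 µM, then 48 h. TCA fixation, SRB stain, absorbance at 515 nm, time-zero plates included. GI50 = 50% reduction in net protein increase versus control.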

Hs-578T = test: Cytotoxicity against human Hs578T cells after 48 hrs by SRB assay; method in brief: as §2
TK-10 = test: Cytotoxicity against human TK10 cells after 48 hrs by SRB assay; details: TK-10, 48 h; method in brief: as §1
RXF 393 = test: Cytotoxicity against human RXF393 cells after 48 hrs by SRB assay; details: RXF 393, 48 h
Method in brief: (§3)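 NCI 60-panel five-dose screen. Cells in RPMI 1640 with 5% FBS and 2 mM L-glutamine are plated at 5000–40,000 cells/well by doubling time and preincubated 24 h at 37 °C in 5% CO2. Drug in DMSO is tested at 0.01, 0.1, 1, 10 and 100 μM for 48 h. Cells are TCA-fixed, stained with SRB and read at 515 nm. GI50 is the concentration giving 50% reduction in net protein increase relative to time-zero and control plates.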

ACHN = test: Cytotoxicity against human ACHN cells after 48 hrs by SRB assay; method in brief: as §2
786-0 = test: Cytotoxicity against human 786-0 cells after 48 hrs by SRB assay; details: 786-0, 48 h; method in brief: as §2
OVCAR-8 = test: Cytotoxicity against human OVCAR8 cells after 48 hrs by SRB assay; details: OVCAR-8, 48 h; method in brief: as §3
[1] = Cytotoxicity against human NCI-ADR-RES cells after 48 hrs by SRB assay; method in brief: as §3
OVCAR-4 = test: Cytotoxicity against human OVCAR4 cells after 48 hrs by SRB assay; details: OVCAR-4, 48 h; method in brief: as §3
IGROV-1 = test: Cytotoxicity against human IGROV1 cells after 48 hrs by SRB assay; details: IGROV-1, 48 h; method in brief: as §2
OVCAR-3 = test: Cytotoxicity against human OVCAR3 cells after 48 hrs by SRB assay; details: OVCAR-3, 48 h; method in brief: as §3
UACC-257 = test: Cytotoxicity against human UACC257 cells after 48 hrs by SRB assay; details: UACC-257, 48 h; method in brief: as §1
UACC-62 = test: Cytotoxicity against human UACC62 cells after 48 hrs by SRB assay; details: UACC-62, 48 h; method in brief: as §1
SK-MEL-5 = test: Cytotoxicity against human SK-MEL-5 cells after 48 hrs by SRB assay; details: SK-MEL-5, 48 h; method in brief: as §3
SK-MEL-28 = test: Cytotoxicity against human SK-MEL-28 cells after 48 hrs by SRB assay; details: SK-MEL-28, 48 h; method in brief: as §3
MDA-MB-435 = test: Cytotoxicity against human MDA-MB-435 cells after 48 hrs by SRB assay; details: MDA-MB-435, 48 h; method in brief: as §2
SNB-75 = test: Cytotoxicity against human SNB75 cells after 48 hrs by SRB assay; details: SNB-75, 48 h; method in brief: as §3
SF-539 = test: Cytotoxicity against human SF539 cells after 48 hrs by SRB assay; details: SF-539, 48 h; method in brief: as §3
SW-620 = test: Cytotoxicity against human SW620 cells after 48 hrs by SRB assay; details: SW-620, 48 h; method in brief: as §1
COLO 205 = test: Cytotoxicity against human COLO205 cells after 48 hrs by SRB assay; details: COLO 205, 48 h; method in brief: as §2
A549 = test: Cytotoxicity against human A549/ATCC cells after 48 hrs by SRB assay; details: A549, 48 h; method in brief: as §2
MOLT-4 = test: Cytotoxicity against human MOLT4 cells after 48 hrs by SRB assay; details: MOLT-4, 48 h; method in brief: as §3
RPMI-8226 = test: Cytotoxicity against human RPMI8226 cells after 48 hrs by SRB assay; details: RPMI-8226, 48 h; method in brief: as §3
HL-60(TB) = test: Cytotoxicity against human HL-60(TB) cells after 48 hrs by SRB assay; details: HL-60, 48 h
Method in brief: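 NCI 60-panel five-dose screen. Cells were grown in RPMI 1640 with 5% FBS and 2 mM L-glutamine and preincubated 24 h before dosing. Compound from DMSO stock was given at five 10-fold concentrations for 48 h at 37 °C, 5% CO2. Suspension cells were fixed with TCA (final 16%), SRB-stained, and read at 515 nm. GI50, TGI and LC50 came from time-zero, control and treated absorbances.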

[2] = read-out: LC50 (the source's name)

NC(=O)Nc1ccc2ncnc(Nc3ccc(Cl)cc3)c2c1
GI50 (T47D): 6.47 µM
TGI (T47D): 72.3 µM
CC50 (T47D; [2]): > 100 µM
GI50 (MDA-MB-231): 8.92 µM
TGI (MDA-MB-231): 37.7 µM
CC50 (MDA-MB-231; [2]): > 100 µM
GI50 (Hs-578T): 14.8 µM
TGI (Hs-578T): 55.9 µM
CC50 (Hs-578T; [2]): > 100 µM
GI50 (TK-10): 0.98 µM
TGI (TK-10): 16.2 µM
CC50 (TK-10; [2]): > 100 µM
GI50 (RXF 393): 15.1 µM
TGI (RXF 393): 75.9 µM
CC50 (RXF 393; [2]): > 100 µM
GI50 (ACHN): 1.47 µM
TGI (ACHN): 35.8 µM
CC50 (ACHN; [2]): > 100 µM
GI50 (786-0): 20.7 µM
TGI (786-0): 88.9 µM
CC50 (786-0; [2]): > 100 µM
GI50 (OVCAR-8): 21.7 µM
TGI (OVCAR-8): > 100 µM
CC50 (OVCAR-8; [2]): > 100 µM
GI50 [1]: 19.5 µM
TGI [1]: > 100 µM
CC50 [1, 2]: > 100 µM
GI50 (OVCAR-4): 9.14 µM
TGI (OVCAR-4): > 100 µM
CC50 (OVCAR-4; [2]): > 100 µM
GI50 (IGROV-1): 6.85 µM
TGI (IGROV-1): 27.6 µM
CC50 (IGROV-1; [2]): 90.1 µM
GI50 (OVCAR-3): 8.36 µM
TGI (OVCAR-3): 69.5 µM
CC50 (OVCAR-3; [2]): > 100 µM
GI50 (UACC-257): 23.5 µM
TGI (UACC-257): 75.2 µM
CC50 (UACC-257; [2]): > 100 µM
GI50 (UACC-62): 13.5 µM
TGI (UACC-62): 32.2 µM
CC50 (UACC-62; [2]): 77 µM
GI50 (SK-MEL-5): 13.5 µM
TGI (SK-MEL-5): 30.7 µM
CC50 (SK-MEL-5; [2]): 70.1 µM
GI50 (SK-MEL-28): 26.7 µM
TGI (SK-MEL-28): > 100 µM
CC50 (SK-MEL-28; [2]): > 100 µM
GI50 (MDA-MB-435): 16.9 µM
TGI (MDA-MB-435): 47.6 µM
CC50 (MDA-MB-435; [2]): > 100 µM
GI50 (SNB-75): 3.36 µM
TGI (SNB-75): 47 µM
CC50 (SNB-75; [2]): > 100 µM
GI50 (SF-539): 25.5 µM
TGI (SF-539): > 100 µM
CC50 (SF-539; [2]): > 100 µM
GI50 (SW-620): 39.7 µM
TGI (SW-620): > 100 µM
CC50 (SW-620; [2]): > 100 µM
GI50 (COLO 205): 27.5 µM
TGI (COLO 205): > 100 µM
CC50 (COLO 205; [2]): > 100 µM
GI50 (A549): 19.2 µM
TGI (A549): > 100 µM
CC50 (A549; [2]): > 100 µM
GI50 (MOLT-4): 18.1 µM
TGI (MOLT-4): 87.1 µM
CC50 (MOLT-4; [2]): > 100 µM
GI50 (RPMI-8226): 20.5 µM
TGI (RPMI-8226): 78.9 µM
CC50 (RPMI-8226; [2]): > 100 µM
GI50 (HL-60(TB)): 24.4 µM
TGI (HL-60(TB)): 69.8 µM
CC50 (HL-60(TB); [2]): > 100 µM
